One compound from ChEMBL document CHEMBL1123598, “Inactivation of thymidylate synthase at an alternate high-affinity binding site” (J Med Chem, 1987) can be followed below.

In the assay the target is T1, Thymidylate synthase (Lactobacillus casei) (UniProt P00469).
T1 sequence (whole entry): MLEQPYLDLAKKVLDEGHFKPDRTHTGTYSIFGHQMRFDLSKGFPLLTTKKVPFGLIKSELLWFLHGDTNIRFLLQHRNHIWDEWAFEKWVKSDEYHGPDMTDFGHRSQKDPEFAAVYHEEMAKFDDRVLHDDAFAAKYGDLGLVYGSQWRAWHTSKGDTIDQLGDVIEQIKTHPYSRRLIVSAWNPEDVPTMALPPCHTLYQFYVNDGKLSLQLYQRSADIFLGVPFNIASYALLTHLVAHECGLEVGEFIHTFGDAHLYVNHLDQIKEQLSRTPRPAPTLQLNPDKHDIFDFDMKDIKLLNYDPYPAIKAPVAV
In words: Kinetic constant for the inactivation of Lactobacillus casei thymidylate synthase was determined at the concentration of 60 uM in the absence of substrate. The note with it: Lacticaseibacillus casei. The method, boiled down: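 Enzyme (sp act. 3.2 μM mg⁻¹ min⁻¹) incubated with inhibitor in 0.1 M phosphate buffer, pH 6.8, 30 °C, with no substrate or with substrate at the stated concentration. Aliquots were withdrawn at intervals and residual activity was measured with 50 μM substrate in a 60-s assay. k_obsd was taken from activity loss; k2 and Ka came from the double-reciprocal plot of 1/k_obsd vs 1/[inhibitor].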

Molecules are shown by their SMILES.

In the case of `CC1=CC(=O)c2ccccc2C1=O`, the k turned out to be 5 se-1.
